APJ ag = agonists of human apelin receptor APJ, primary screen, CHO-K1 cells, PathHunter beta-arrestin, luminescence; AID 2520, 2010; 0% DMSO wells, 100% apelin; activation, % at 20 µM; 330,000 compounds, 0.11% hits;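 active = activation more than six SD over the plate average, tested at 20 µM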;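 also: 0% = DMSO alone and 100% = apelin-13 at 10 nM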
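Assay system: CHO-K1 cells stably expressing ProLink-tagged human APJ and arrestin–beta-gal acceptor. Compound dosing: 20 µM single point, 1% DMSO. Times: 16-18 h seeding, 90 min dark compound exposure, 60 min detection. Detection: beta-gal luminescence. Evaluation: APJ–arrestin association signal. Controls: negative DMSO alone, positive Apelin-13 at 10 nM.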
EBI2 antag = EBI2 receptor antagonists, beta-arrestin recruitment, primary screen, cell-based, luminescence, 7a,25-OHC stimulation, uHTS. 7a,25-OHC stimulated. AID 651636, 2012. 360,000 compounds, 0.81% hits. G-protein coupled receptor 183 (Homo sapiens), P32249. inhibition, % at 5 µM; in the data active = inhibition above about 38%;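 also: enzyme fragment complementation signal reports receptor beta-arrestin coupling in cells; 0% = agonist plus DMSO wells and 100% = wells without agonist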
HTR2A ag = mouse Htr2a agonists via beta-arrestin recruitment, primary screen, cell-based, luminescence; AID 624169, 2012; 5-hydroxytryptamine receptor 2A (Mus musculus), P35363; 360,000 compounds, 0.66% hits; activation, % at 7.6 µM; CHO-K1 mHTR2A beta-arrestin complementation; percent of 30 µM serotonin response;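 active = activation above a run cutoff, the mean activation of all tested compounds plus 3 SD, cut at about 14% in these data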;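 also: 0% = plate median of compound wells and 100% = 30 µM serotonin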
CXCR6 inh = CXCR6 receptor inhibitors, primary screen, cell-based, beta-arrestin, luminescence, CHO-K1 PathHunter, 1536-well; 360,000 compounds, 0.36% hits; C-X-C chemokine receptor type 6 (Homo sapiens), O00574; inhibition, % at 20 µM; AID 602244, 2012; in the data active = inhibition above about 34%, passing the limit was not always enough;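 also: antagonist mode with CXCL16 agonist at 10 nM final; 0% = 10 nM CXCL16 with DMSO and 100% = unstimulated wells without agonist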
Target sequence (O00574 whole entry, looked up): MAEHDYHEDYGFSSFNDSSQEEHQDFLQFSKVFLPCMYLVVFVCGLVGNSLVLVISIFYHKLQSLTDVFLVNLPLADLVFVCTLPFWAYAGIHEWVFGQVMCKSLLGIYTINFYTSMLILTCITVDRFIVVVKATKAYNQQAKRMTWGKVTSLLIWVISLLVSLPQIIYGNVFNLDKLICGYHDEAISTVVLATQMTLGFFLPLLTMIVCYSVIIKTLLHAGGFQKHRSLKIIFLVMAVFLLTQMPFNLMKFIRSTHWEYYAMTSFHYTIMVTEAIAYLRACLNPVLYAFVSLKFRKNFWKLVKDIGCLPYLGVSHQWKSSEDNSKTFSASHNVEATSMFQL
CCR6 antag = CCR6 receptor antagonists, primary screen, cell-based, CHO-K1, luminescence, beta-arrestin, uHTS; CHO-K1 CCR6 PathHunter beta-arrestin, CCL20-stimulated; inhibition, % at 20 µM; 340,000 compounds, 0.49% hits;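 active = compounds whose inhibition of the agonist-driven luminescence signal at 20 µM reaches about 50%, limit read from the data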;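 also: cells stimulated with CCL20 at 14 nM final; plate controls were DMSO with CCL20 for no effect and DMSO without agonist for full effect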
APJ antag = antagonists of human apelin receptor APJ, primary screen, CHO-K1 cells, beta-arrestin complementation, luminescence; P35414; inhibition, % at 20 µM; 330,000 compounds, 0.32% hits; AID 2521, 2010;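 active = inhibition above about 40% at 20 µM, limit read from the data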;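 also: cells challenged with 10 nM apelin-13 agonist together with compound; plate controls were apelin-13 plus DMSO wells for no effect and DMSO wells lacking apelin-13 for full effect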
OPRM1 ag = OPRM1 agonists via beta-arrestin recruitment, confirmation, counter-screen for mouse HTR2A agonist project, cell-based, luminescence, single concentration; AID 624380, 2012; activation, % at 9.3 µM; shares compounds with HTR2A ag; 2,300 compounds, 5.3% hits; U2OS OPRM1 beta-arrestin PathHunter; DMSO 0%, DAMGO 9.3 µM 100%;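 active = mean activation above the mean of DMSO-only wells plus 3 SD, cut at about 0.5% in these data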
HTR2A ag conf = mouse HTR2A agonists, beta-arrestin recruitment, confirmation, cell-based, luminescence, CHO-K1 PathHunter, triplicate | shares compounds with HTR2A ag | DMSO 0%, 30 µM serotonin 100% | activation, % at 7.6 µM | 2,300 compounds, 19% hits;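 active = mean activation across triplicates above the hit threshold derived in the original primary screen, cut at about 15% in these data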
* = called active by the depositor; . = no result given. Shown are actives, neighbours in structure and some others; about 2.1% of the full set was active somewhere.

SMILES	APJ ag	EBI2 antag	HTR2A ag	CXCR6 inh	CCR6 antag	APJ antag	OPRM1 ag	HTR2A ag conf
O=C(NC1(N2CCOCC2)CC1)c1ccc(Cl)cc1	-3.2	-2.0	14.8*	-4.8	5.9	-4.1	-0.6	-1.7
O=C(c1ccco1)N1CCN(Cc2ccc(Cl)cc2)CC1	-0.2	-11.3	21.1*	-14.9	8.5	2.9	-0.3	88.4*
CN(C(=O)CSc1nc2ccccc2o1)C1CCS(=O)(=O)C1 (configuration not stated)	1.5	-0.1	1.6	3.8	3.2	5.1	.	.
Cc1ccc(C)c(-n2c(CNC(=O)c3ccco3)nnc2SCC(=O)Nc2nccs2)c1	6.8	-5.0	0.1	-5.1	-1.5	-4.5	.	.
N#Cc1ccc(C(=O)Nc2nnc(-c3cccs3)o2)cc1	-4.5	-7.9	-2.8	-1.5	5.5	16.1	.	.
CSc1cccc(NS(=O)(=O)c2ccc(-c3coc(C)n3)cc2)c1	0.3	-4.2	-2.6	-12.4	12.0	20.9	.	.
C=CCn1c(Br)nc2c1c(=O)[nH]c(=O)n2C	0.7	1.0	19.3*	2.6	7.1	11.1	-0.6	-3.9
COc1ccccc1NC(=O)COC(=O)Cc1c[nH]c2ccccc12	0.1	-6.4	15.3*	-6.3	4.0	13.8	-0.5	-5.4
O=S(=O)(Nc1cccc(-n2cnnn2)c1)c1ccccc1	-3.3	-9.5	14.9*	-7.7	12.7	8.2	-0.4	0.5
CCOC(=O)c1c(C)oc2c1c(C=NCCO)c(O)c1ccccc12	.	-2.9	7.8	6.1	9.9	.	.	.
O=C(NC1CCCCC1)C(C1CC1)n1c(=O)c(-c2ccco2)nc2ccccc21 (configuration not stated)	.	10.7	16.4*	.	.	.	-0.9	-2.6
O=C(c1ccccc1C(=O)N1CCN(c2ccccc2F)CC1)N1CCN(c2ccccc2F)CC1	-2.0	5.9	-4.8	5.2	22.2	6.2	.	.
CCCC(=O)Nc1ccc(N2CCN(C(=O)c3cc4ccccc4o3)CC2)cc1	-3.3	9.8	-0.8	-4.1	1.1	-2.4	.	.
Cc1ccc(Cl)cc1N1CCN(C(=O)C2CCCN(S(=O)(=O)c3cnc[nH]3)C2)CC1 (configuration not stated)	9.5	1.4	5.8	-10.7	12.5	7.9	.	.
COc1ccccc1C1CC(=O)Nc2c1c(=O)n(C)c(=O)n2C (configuration not stated)	-0.8	-9.8	14.4*	0.1	-1.6	25.1	-0.1	1.8
O=C(Nc1ccccc1)C1=C[C@@H](c2ccc(Br)cc2)C[C@@H](OCc2ccc(CO)cc2)O1	5.2	27.2	-6.2	12.2	19.2	10.3	.	.
O=C(CN1C(=O)c2ccccc2C1=O)N1CCN(C(=O)c2ccco2)CC1	-1.8	-0.4	1.4	-0.6	-11.0	-11.5	.	.
O=C(Nc1ccccc1)Nc1nnc(SCc2ccc(Cl)cc2)s1	-2.1	-0.9	17.4*	-1.0	11.0	10.9	-0.2	-1.2
Cc1ccc(C(C)C)c(OCC(=O)OCC(=O)NC2CC2)c1	0.8	9.5	25.6*	-3.1	2.5	0.3	-0.4	-0.8
N#C/C(=C/c1ccc(F)cc1)S(=O)(=O)c1ccccc1	-3.2	10.0	-2.1	-3.6	-1.8	-13.4	.	.
O=S1(=O)CC(N2CCN(Cc3ccccc3F)CC2)CN1Cc1cn(Cc2cccc(Cl)c2)nn1 (configuration not stated)	.	-3.2	14.9*	-0.8	.	.	-0.6	3.3
Cn1c(=O)c2c(nc(N/N=C/c3cccs3)n2Cc2ccccc2)n(C)c1=O	2.8	13.6	9.4	1.0	8.6	9.9	.	.

Compound activity from PubChem BioAssay.
